According to ChEMBL document CHEMBL1127082, “3,4-Dihydroxychalcones as potent 5-lipoxygenase and cyclooxygenase inhibitors” (J Med Chem, 1993):

Key:
[1] = target: T1, Polyunsaturated fatty acid 5-lipoxygenase (Rattus norvegicus, UniProt P12527); experiment: In vitro inhibition against 5-lipoxygenase in RBL-1 cells was determined; assay type: cell-based
T1 sequence (P12527 whole entry): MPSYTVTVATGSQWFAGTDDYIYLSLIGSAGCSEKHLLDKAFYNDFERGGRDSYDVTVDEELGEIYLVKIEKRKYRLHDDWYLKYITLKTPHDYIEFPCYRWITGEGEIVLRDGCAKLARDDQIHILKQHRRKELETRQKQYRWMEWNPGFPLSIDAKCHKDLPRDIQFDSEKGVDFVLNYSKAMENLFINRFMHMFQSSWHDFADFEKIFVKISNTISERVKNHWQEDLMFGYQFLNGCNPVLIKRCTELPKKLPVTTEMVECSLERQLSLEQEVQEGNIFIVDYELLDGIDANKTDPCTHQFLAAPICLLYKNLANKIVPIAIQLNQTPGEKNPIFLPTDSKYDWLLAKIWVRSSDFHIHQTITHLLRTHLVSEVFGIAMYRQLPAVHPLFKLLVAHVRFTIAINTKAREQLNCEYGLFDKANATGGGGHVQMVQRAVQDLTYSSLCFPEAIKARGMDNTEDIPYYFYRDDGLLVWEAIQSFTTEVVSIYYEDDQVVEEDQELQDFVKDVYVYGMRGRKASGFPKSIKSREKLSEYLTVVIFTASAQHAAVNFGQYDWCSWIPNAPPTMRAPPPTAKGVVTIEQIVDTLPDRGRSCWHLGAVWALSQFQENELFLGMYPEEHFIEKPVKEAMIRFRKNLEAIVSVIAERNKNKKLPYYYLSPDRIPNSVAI

[2] = Inhibition of Prostaglandin G/H synthase activity in sheep seminal vesicle was determined; assay type: tissue-based, Ovis aries
Procedure, shortened: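 Sheep seminal vesicle microsomes (32 μg protein) were incubated with [14C]arachidonic acid (0.1 μCi/mL) in pH 7.4 phosphate buffer containing glutathione, epinephrine and EDTA for 10 min at 37 °C. Substrate was removed by two hexane/EtOAc extractions, and aqueous-phase radioactivity was counted by scintillation.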

[3] = target: Prostaglandin G/H synthase 1 (Ovis aries) (UniProt P05979); experiment: Inhibition of Prostaglandin G/H synthase activity in sheep seminal vesicle was determined; design: concentration or dose not given beside the values; settings: concentration not given here
Sequence of Prostaglandin G/H synthase 1 (Ovis aries) (P05979 whole entry, looked up): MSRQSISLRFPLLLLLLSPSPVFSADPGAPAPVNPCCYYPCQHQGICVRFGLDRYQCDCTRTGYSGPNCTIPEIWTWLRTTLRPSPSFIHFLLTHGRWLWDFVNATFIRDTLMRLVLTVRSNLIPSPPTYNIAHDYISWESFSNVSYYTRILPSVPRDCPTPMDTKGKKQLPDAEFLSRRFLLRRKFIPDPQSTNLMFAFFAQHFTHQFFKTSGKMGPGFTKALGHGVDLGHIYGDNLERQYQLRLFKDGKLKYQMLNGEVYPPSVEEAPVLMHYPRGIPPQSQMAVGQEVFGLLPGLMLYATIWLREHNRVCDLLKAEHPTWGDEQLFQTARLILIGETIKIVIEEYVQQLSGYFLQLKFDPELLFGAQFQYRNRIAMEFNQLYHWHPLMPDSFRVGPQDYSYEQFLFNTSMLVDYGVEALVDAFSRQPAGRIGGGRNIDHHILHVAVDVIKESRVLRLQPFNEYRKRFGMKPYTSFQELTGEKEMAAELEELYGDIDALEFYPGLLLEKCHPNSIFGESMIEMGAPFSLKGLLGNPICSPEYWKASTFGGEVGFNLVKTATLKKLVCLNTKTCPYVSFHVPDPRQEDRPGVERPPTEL

Rattus norvegicus = organism: Rattus norvegicus; experiment: Inhibition of lipid peroxidation in rat liver microsomes at 1 uM; assay type: functional
[4] = target: Prostaglandin G/H synthase 1 (Ovis aries) (UniProt P05979); experiment: Inhibition of Prostaglandin G/H synthase activity in sheep seminal vesicle was determined at 100 uM
[5] = target: Prostaglandin G/H synthase 1 (Ovis aries) (UniProt P05979); experiment: Inhibition of Prostaglandin G/H synthase activity in sheep seminal vesicle was determined 100 uM
[6] = target: Cyclooxygenase (Homo sapiens) (UniProt P35354+P23219); experiment: Inhibition of Prostaglandin G/H synthase activity in sheep seminal vesicle was determined 10E-4 […]; assay type: tissue-based; settings: Ovis aries, target entry is the homologue from another species
[7] = target: T2, Polyunsaturated fatty acid 5-lipoxygenase (Rattus norvegicus) (UniProt P12527); experiment: In vitro inhibition against 5-lipoxygenase in RBL-1 cells was determinedb at 100 uM; assay type: cell-based
T2 sequence (whole entry): T1 sequence (P12527 whole entry)
Procedure, shortened: (§1)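 Single-concentration test at 100 μM, given as percent inhibition versus control, average of two determinations. RBL-1 cell homogenate (5 × 10⁶ cells) with 2 mM CaCl2 and 0.66 mM arachidonic acid, pH 7.4 phosphate buffer, 3 min at 37 °C. 5-HETE was measured by HPLC absorbance at 235 nm.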

Mus musculus = experiment: Inhibition of arachidonic acid induced mouse ear edema at 30 ug/ear; assay type: functional
Procedure, shortened: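 Male ICR mice (25–28 g), 4–8 per group, received the compound topically in acetone, then 1 mg arachidonic acid on the inner surface of one ear. After 1 h, swelling was taken as the weight difference between challenged and unchallenged ears. Inhibition = (C−T)/C × 100; mean ± SE; Student's t test.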

[8] = target: T2, Polyunsaturated fatty acid 5-lipoxygenase (Rattus norvegicus); experiment: In vitro inhibition against 5-lipoxygenase in RBL-1 cells was determined at 10e-4 M; assay type: cell-based
Procedure, shortened: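 RBL-1 cells grown in RPMI-1640 with 10% heat-inactivated newborn calf serum at 37 °C in 5% CO2, harvested in growth phase, suspended in 50 mM phosphate buffer pH 7.4 (0.25 M sucrose, 1 mM EDTA, 2 mM glutathione) and stored at -70 °C. Homogenate (5 × 10⁶ cells), 2 mM CaCl2 and 0.66 mM arachidonic acid incubated 3 min at 37 °C. MeOH stop, 5-HETE by HPLC at 235 nm. Percent inhibition versus control at 10⁻⁴ M, mean of two determinations.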

[9] = target: Prostaglandin G/H synthase 1 (Ovis aries) (UniProt P05979); experiment: Inhibition of Prostaglandin G/H synthase activity in sheep seminal vesicle was determined 100 uM; remark: listed apart in the source
[10] = target: T2, Polyunsaturated fatty acid 5-lipoxygenase (Rattus norvegicus); experiment: In vitro inhibition against 5-lipoxygenase in RBL-1 cells was determined at 100 uM; assay type: cell-based; procedure, shortened: as §1

| SMILES | IC50 [1] [µM] | IC50 [2] [µM] | other results |
| --- | --- | --- | --- |
| CN(C)c1cccc(C(=O)/C=C/c2ccc(O)c(O)c2)c1 | 0.0098 | 41 |  |
| O=C(/C=C/c1ccccc1)c1c(O)cc(O)cc1O [2',4',6-TRIHYDROXYCHALCONE] |  |  | inhibition [3]: 6.9%; inhibition (Rattus norvegicus): 9% |
| COc1ccccc1C(=O)/C=C/c1ccc(O)c(O)c1 | 0.027 | 13 |  |
| COc1cccc(OC)c1C(=O)/C=C/c1ccc(O)c(O)c1 | 0.37 |  | inhibition [4]: 15% |
| Cc1ccc(C(=O)/C=C/c2ccc(O)c(O)c2)cc1 | 0.076 | 210 |  |
| O=C(/C=C/c1ccc(O)cc1)c1ccccc1O |  | 390 | inhibition (Rattus norvegicus): 6% |
| O=C(/C=C/c1ccc(O)c(O)c1)c1ccc([N+](=O)[O-])cc1 | 0.023 |  | inhibition [3]: 5% |
| COc1cc(/C=C/C(=O)c2ccccc2O)ccc1O |  |  | IC50 [5]: 63 µM; inhibition (Rattus norvegicus): 14% |
| O=c1c(O)c(-c2ccc(O)c(O)c2)oc2cc(O)cc(O)c12 |  |  | inhibition [6]: 13% |
| O=C(/C=C/c1ccc(O)cc1)c1ccc(O)cc1O [ISOLIQUIRITIGENIN] | 35 |  | inhibition (Rattus norvegicus): 9% |
| Cc1ccc(C(=O)/C=C/c2ccc(O)c(O)c2)c(C)c1 | 0.017 | 41 |  |
| COc1ccc(/C=C/C(=O)c2ccccc2O)cc1O |  |  | inhibition [3]: 8.6%; inhibition [7]: -4.5%; inhibition (Rattus norvegicus): 11% |
| O=C(/C=C/c1ccc(O)cc1)c1c(O)cc(O)cc1O |  |  | inhibition [3]: 3.1%; inhibition (Rattus norvegicus): 8% |
| COc1ccc(C)cc1C(=O)/C=C/c1ccc(O)c(O)c1 | 0.024 | 30 | Inhibition (Mus musculus): 47% |
| COc1ccc(C(=O)/C=C/c2ccc(O)c(O)c2)cc1 | 0.02 | 490 |  |
| CN(C)c1ccc(C(=O)/C=C/c2ccc(O)c(O)c2)cc1 | 0.0047 | 810 |  |
| O=C(/C=C/c1ccc(O)c(O)c1)c1cc(O)ccc1O | 0.064 | 170 |  |
| O=C(/C=C/c1ccc(O)c(O)c1)c1ccccc1O | 0.023 |  | IC50 [5]: 44 µM; inhibition (Rattus norvegicus): 45% |
| O=C(/C=C/c1ccc(O)c(O)c1)c1cccc(O)c1 | 0.0042 | 140 | inhibition (Rattus norvegicus): 24% |

| SMILES | IC50 [1] [µM] | IC50 [2] [µM] | other results |
| --- | --- | --- | --- |
| O=C(O)c1ccccc1Nc1cccc(C(F)(F)F)c1 [FLUFENAMIC ACID] |  | 19 | inhibition [8]: -0.1% |
| O=C(/C=C/c1ccc(O)c(O)c1)c1c(O)cc(O)cc1O [3,4,2',4',6'-PENTAHYDROXYCHALCONE] | 0.14 |  | inhibition [9]: 11%; inhibition (Rattus norvegicus): 18% |
| O=C(/C=C/c1ccccc1)c1ccccc1O |  |  | inhibition [10]: 19%; inhibition [9]: 13%; inhibition (Rattus norvegicus): 6% |
| CC(C)Oc1ccc(C(=O)/C=C/c2ccc(O)c(O)c2)cc1 | 0.041 |  | inhibition [4]: 11% |
| O=C(/C=C/c1ccc(O)c(O)c1)c1ccc(Cl)cc1 | 0.0085 | 1400 |  |
| COc1ccc(C(=O)/C=C/c2ccc(O)c(O)c2)cc1OC | 0.018 | 140 |  |
| CC(C)c1ccc(O)c(C(=O)/C=C/c2ccc(O)c(O)c2)c1 | 0.004 | 37 | Inhibition (Mus musculus): 16% |
| CCCCOc1ccc(O)c(C(=O)/C=C/c2ccc(O)c(O)c2)c1 | 1 |  | inhibition [4]: 4.2%; Inhibition (Mus musculus): 33% |
| CCOc1ccc(OC)c(C(=O)/C=C/c2ccc(O)c(O)c2)c1 | 0.0038 | 26 |  |
| COc1ccc2c(c1)c(CC(=O)O)c(C)n2C(=O)c1ccc(Cl)cc1 [INDOMETHACIN] |  | 0.8 | Inhibition (Mus musculus): 4.8% |
| Cc1cccc(C(=O)/C=C/c2ccc(O)c(O)c2)c1 | 0.027 | 71 |  |
| Cc1ccc(C)c(C(=O)/C=C/c2ccc(O)c(O)c2)c1 | 0.016 | 44 |  |
| CCOc1ccc(OC)cc1C(=O)/C=C/c1ccc(O)c(O)c1 | 0.027 | 2 |  |
| Oc1c(Cc2ccccc2)ccc2ccccc12 | 0.0069 | 24 | Inhibition (Mus musculus): 67% |
| COc1ccc(OC(C)C)cc1C(=O)/C=C/c1ccc(O)c(O)c1 | 0.014 | 60 | Inhibition (Mus musculus): 34% |
| O=C(/C=C/c1ccc(O)c(O)c1)c1ccc(O)cc1O [BUTEIN] | 0.0046 |  | IC50 [5]: 120 µM; inhibition (Rattus norvegicus): 40% |
| O=C(/C=C/c1ccccc1)c1ccc(O)cc1O [2',4'-DIHYDROXYCHALCONE] |  | 280 | inhibition (Rattus norvegicus): 5% |
| O=C(/C=C/c1ccc(O)c(O)c1)c1ccccc1 | 0.043 | 34 | inhibition (Rattus norvegicus): 44% |
| COc1ccc(C(=O)/C=C/c2ccc(O)c(O)c2)c(O)c1 [CALYTHROPSIN] |  | 65 |  |

| SMILES | IC50 [1] [µM] | IC50 [2] [µM] | other results |
| --- | --- | --- | --- |
| COc1ccc(C(=O)/C=C/c2ccc(O)c(O)c2)c(OC)c1 | 0.01 | 160 |  |
| CCOc1ccc(O)c(C(=O)/C=C/c2ccc(O)c(O)c2)c1 | 0.0053 | 130 | Inhibition (Mus musculus): 42% |
| CC(C)Oc1ccc(O)c(C(=O)/C=C/c2ccc(O)c(O)c2)c1 | 0.011 | 140 |  |
| CCOc1ccc(OCC)c(C(=O)/C=C/c2ccc(O)c(O)c2)c1 | 0.0024 | 24 | Inhibition (Mus musculus): -18% |
| O=C(/C=C/c1ccccc1)c1ccc(O)cc1 |  |  | inhibition [9]: 20%; inhibition (Rattus norvegicus): 5% |
| COc1cc(/C=C/C(=O)c2ccc(Cl)cc2)ccc1O | 8.9 | 41 |  |
| COc1ccc(C(=O)/C=C/c2ccc(O)c(OC)c2)cc1 | 12 |  | inhibition [3]: -7.3%; inhibition (Rattus norvegicus): 2.3% |
| Cc1ccc(O)c(C(=O)/C=C/c2ccc(O)c(O)c2)c1 | 0.039 | 120 |  |
| COc1cccc(C(=O)/C=C/c2ccc(O)c(O)c2)c1 | 0.0065 | 15 |  |
| O=C1CCN(c2ccccc2)N1 [PHENIDONE] |  | 80 | Inhibition (Mus musculus): 24.6% |
| O=C(/C=C/c1ccc(O)c(O)c1)c1ccccc1Cl | 0.092 |  | IC50 [5]: 71 µM |
| O=C(/C=C/c1ccc(O)c(O)c1)c1ccc(O)cc1 |  | 320 | inhibition (Rattus norvegicus): 36% |
| O=C(/C=C/c1ccc(O)c(O)c1)c1ccccc1C(F)(F)F | 0.058 | 230 |  |
| CC(Cc1ccc(O)c(O)c1)C(C)Cc1ccc(O)c(O)c1 (stereo not given) [NORDIHYDROGUAIARETIC ACID] |  | 210 |  |
| COc1ccc(OC)c(C(=O)/C=C/c2ccc(O)c(O)c2)c1 |  | 9.2 |  |
| Cc1cc(C)c(C(=O)/C=C/c2ccc(O)c(O)c2)c(C)c1 | 0.4 | 280 |  |
| CN1C(C(=O)Nc2ccccn2)=C(O)c2ccccc2S1(=O)=O [PIROXICAM] |  | 460 | inhibition [8]: 19% |
| COc1cc(C(=O)/C=C/c2ccc(O)c(O)c2)cc(OC)c1OC | 0.016 |  | inhibition [4]: 13% |
| COc1cc(C(=O)/C=C/c2ccc(O)c(O)c2)ccc1O | 0.009 |  | inhibition [4]: 14% |
